Experimental data collected from several papers.
Protocols differ between the studies behind these lines. pEC50: −log10 of the molar value.

SMILES	tested on	test	test system	conditions	measurement	result
CC(C)(C)OC(=O)N[C@H]1CCN(c2cc(C(=O)NCC(=O)O)ccc2NC(=O)c2cc(Br)c(Br)[nH]2)C1	Klebsiella aerogenes	microbial growth, broth dilution	ATCC13408		MIC	> 32 µg/mL
O=C(O)c1cn(C2CC2)c2cc(N3CCNCC3)c(F)cc2c1=O	Klebsiella aerogenes	microbial growth	ATCC35029		MIC	2 µM
Cl.N[C@@H]1CCN(c2cc(C(=O)NCC(=O)O)ccc2NC(=O)c2cc(Br)c(Br)[nH]2)C1	Klebsiella aerogenes	microbial growth, broth dilution	ATCC13408		MIC	> 32 µg/mL
C=CC(=O)NC1CCN(c2ncc3ncnc(Nc4ccc(Oc5ccc6c(c5)ncn6C)c(C)c4)c3n2)CC1	HCC15	cell growth or viability			pEC50	6.66
Cc1cc(C)nc(SCC(=O)c2cccs2)n1	Leishmania infantum	parasite growth	mouse Macrophage	intracellular, amastigote	pEC50	< 4.19
Cc1[nH]c(C(=O)Nc2ccc(C(=O)NCC(=O)O)cc2N2CC[C@@H](N)C2)c(Cl)c1Cl.Cl	Klebsiella aerogenes	microbial growth, broth dilution	ATCC13408		MIC	> 32 µg/mL
Cc1cc(C)c(C#N)c(OCC(=O)c2ccccc2)n1	Leishmania infantum	parasite growth	mouse Macrophage	intracellular, amastigote	pEC50	< 4.19
C=CC(=O)c1cccnc1Nc1cccc(C(F)(F)F)c1	U-87 MG	cell growth or viability, SRB		48 h	GI50	7.51 µM
CNc1ccnc(SCC(=O)c2ccccc2)c1C#N	Leishmania infantum	parasite growth	mouse Macrophage	intracellular, amastigote	pEC50	< 4.19
O=C(O)c1ccccc1Nc1cccc(C(F)(F)F)c1	U-87 MG	cell growth or viability, SRB		48 h	GI50	> 30 µM
COc1cccc(C(=O)COc2nc(C)cc(C)c2C#N)c1	Leishmania infantum	parasite growth	mouse Macrophage	intracellular, amastigote	pEC50	< 4.19
CC(=NNC(=O)COc1ccc2c(C)c(Cc3ccccc3)c(=O)oc2c1C)c1ccc(Br)cc1	HCT-116	cell growth or viability, MTT		6.3 µg/mL	viability	49.9%
